The test system of series [1] is MCF7. The series can be described thus: Resistance factor, ratio of IC50 for drug-resistant […] human NCI/ADR cells expressing Pgp in absence of vinblastin to IC50 for drug-sensitive human MCF7 cells in presence of 50 nM vinblastin. In kind it is functional.
For the next series, the system named is NCI/ADR. Briefly: Reversal of Pgp-mediated multidrug resistance in human NCI/ADR cells assessed as enhancement of cytotoxicity of vinblastine after 48 hrs by sulforhodamine B assay. It is filed as cell-based. The method, boiled down:
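NCI/ADR cells plated at ~15% confluency and allowed 24 h to attach. […] Survival by SRB binding, each value the mean of three wells, with ethanol solvent controls. Pgp Antagonism Score = % survival without vinblastine / % survival with vinblastine.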

A short description of series [2]: Cytotoxic activity against drug-resistant […]-deficient human NCI/ADR cells expressing Pgp after 48 hrs by sulforhodamine B assay. In kind it is functional, cell-based. The following applies: NCI/ADR-RES. The method, boiled down:
(§1)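 Cells plated at ~15% confluency and allowed 24 h to attach, then exposed to varying test concentrations for 48 h. Survival by SRB binding, reported as % decrease in binding versus ethanol solvent controls, mean of three wells. For NCI/ADR, exposure with 0 or 50 nM vinblastine; for MCF-7/VP, with 0 or 1 nM vincristine.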

For series [3], the system named is MCF7. The series can be described thus: Cytotoxic activity against drug-sensitive Pgp-, MRP1-deficient human MCF7 cells after 48 hrs by sulforhodamine B assay. Conditions: MCF7, 48 h.
For a further series, the species on record is Bos taurus. The series can be described thus: Effect on bovine brain microtubule depolymerization assessed as decrease in absorbance at wavelength 340 nm after 15 mins. The method, boiled down:
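Bovine brain tubulin purified by three assembly/disassembly cycles followed by ion exchange. Tubulin at 2.5 mg/mL […] in 1 M glutamate, pH 6.6, with 4% DMSO, preincubated with compound at 0 °C for 15 min. 0.5 mM GTP then added and samples warmed to 37 °C. A340 monitored about 60 min.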

Series [4] in a line: Cytotoxic activity against Pgp-deficient human MCF7/VP cells expressing MRP1 after 48 hrs by sulforhodamine B assay. In kind it is functional, cell-based. The method, boiled down:
as §1

For series [5], the target named is Multidrug resistance-associated protein 1 (Homo sapiens, UniProt P33527). Briefly: Reversal of MRP1-mediated multidrug resistance in human MCF7/VP cells assessed as enhancement of cytotoxicity of vincristine after 48 hrs by sulforhodamine B assay. In kind it is cell-based. The method, boiled down: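 MCF-7/VP cells plated at ~15% confluency and allowed 24 h to attach. […] Survival by SRB binding. MRP1 Antagonism Score = % survival without vincristine / % survival with vincristine.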
Multidrug resistance-associated protein 1, sequence (P33527 whole entry): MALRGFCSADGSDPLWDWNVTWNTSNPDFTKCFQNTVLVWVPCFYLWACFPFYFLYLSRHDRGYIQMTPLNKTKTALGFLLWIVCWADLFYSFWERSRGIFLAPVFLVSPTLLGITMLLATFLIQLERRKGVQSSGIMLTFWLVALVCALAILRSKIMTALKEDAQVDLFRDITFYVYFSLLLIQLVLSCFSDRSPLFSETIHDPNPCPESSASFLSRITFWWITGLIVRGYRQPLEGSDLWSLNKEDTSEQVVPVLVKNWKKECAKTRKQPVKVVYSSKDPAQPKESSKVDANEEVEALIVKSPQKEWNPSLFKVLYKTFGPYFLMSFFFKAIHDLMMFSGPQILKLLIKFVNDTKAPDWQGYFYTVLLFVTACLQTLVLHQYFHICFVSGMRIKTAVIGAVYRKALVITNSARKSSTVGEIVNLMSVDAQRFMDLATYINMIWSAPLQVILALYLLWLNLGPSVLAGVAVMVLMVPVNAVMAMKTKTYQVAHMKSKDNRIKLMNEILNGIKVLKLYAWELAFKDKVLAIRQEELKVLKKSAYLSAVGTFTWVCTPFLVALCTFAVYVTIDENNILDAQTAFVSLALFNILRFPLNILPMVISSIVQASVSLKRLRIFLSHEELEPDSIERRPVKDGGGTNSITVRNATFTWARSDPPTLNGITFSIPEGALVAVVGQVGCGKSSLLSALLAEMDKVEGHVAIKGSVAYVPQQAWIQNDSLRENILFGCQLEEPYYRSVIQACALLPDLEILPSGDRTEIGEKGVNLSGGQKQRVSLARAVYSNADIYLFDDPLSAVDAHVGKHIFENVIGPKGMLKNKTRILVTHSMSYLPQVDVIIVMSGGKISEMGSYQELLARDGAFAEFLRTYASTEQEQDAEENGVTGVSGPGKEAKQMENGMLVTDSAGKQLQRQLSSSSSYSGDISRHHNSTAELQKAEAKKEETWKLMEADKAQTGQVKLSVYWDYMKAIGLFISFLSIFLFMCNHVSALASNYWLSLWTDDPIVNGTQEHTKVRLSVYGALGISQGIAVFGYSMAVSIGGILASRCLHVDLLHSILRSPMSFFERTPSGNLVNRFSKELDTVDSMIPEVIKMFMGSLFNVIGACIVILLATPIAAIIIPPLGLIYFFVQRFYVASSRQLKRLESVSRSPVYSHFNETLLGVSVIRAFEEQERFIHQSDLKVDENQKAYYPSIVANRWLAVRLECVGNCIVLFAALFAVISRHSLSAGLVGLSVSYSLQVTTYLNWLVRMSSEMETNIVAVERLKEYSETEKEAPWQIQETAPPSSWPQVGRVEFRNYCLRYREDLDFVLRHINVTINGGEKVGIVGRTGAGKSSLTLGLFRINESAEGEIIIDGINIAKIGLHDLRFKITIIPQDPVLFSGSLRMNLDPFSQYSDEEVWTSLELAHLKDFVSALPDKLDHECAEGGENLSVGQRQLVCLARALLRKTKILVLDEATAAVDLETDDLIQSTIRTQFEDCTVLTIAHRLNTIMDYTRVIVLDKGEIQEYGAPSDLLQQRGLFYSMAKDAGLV

The subject of series [6] is MCF7. The series can be described thus: Resistance factor, ratio of IC50 for Pgp-deficient human MCF7/VP cells expressing MRP1 in absence of vincristine to IC50 for drug sensitive human MCF7 cells in presence of 1 nM vincristine.

Activity calls are given as the source filed them. The calls are words filed in the database; no cut-off is given here.

Turning to `COc1cc(OC)c(OC)cc1CCc1cn(Cc2ccccc2)c2nc(N)nc(C)c12`, the “Ratio IC50” value with MCF7 [1] came out at 0.66; in the series with MCF7 [6] it was 1. Further, the result in the series with NCI/ADR and in the series listed under Bos taurus was inactive. The IC50 was determined as 10 µM in series [2], 15 µM in the series with MCF7 [3] and 15 µM in series [4]. The Activity result in series [5] is recorded as “Not Active”.

In the case of `COc1cc(CCc2cn(Cc3ccccc3)c3nc(N)nc(C)c23)c(OC)c(OC)c1`, the figures for the “Ratio IC50” value in the series with MCF7 [1] and in the series with MCF7 [6] were 0.66 and 1.26, respectively. Besides, the outcome with NCI/ADR was Active. Besides, the IC50 in series [2] was 33 µM; in the series on MCF7 [3], 50 µM; in series [4] it was 63 µM. Further, in the series filed under Bos taurus, the outcome was inactive. Moreover, the result in series [5] was Active.

In the case of `Cc1nc(N)nc2c1c(CCc1ccccc1Cl)cn2Cc1ccccc1`, the “Ratio IC50” value in the series with MCF7 [1] is listed as 0.55; with MCF7 [6] it was 0.75. In addition, the outcome with NCI/ADR and in the series listed under Bos taurus was inactive. The IC50 stood at 11 µM in series [2], 20 µM in the series with MCF7 [3] and 15 µM in series [4]. Besides, in series [5], the Activity entry is listed as “Not Active”.

As to `COc1ccc(CCc2cn(Cc3ccccc3)c3nc(N)nc(C)c23)cc1OC`, the “Ratio IC50” value with MCF7 [1] turned out to be 0.29; with MCF7 [6] it was 0.41. Besides, the result in the series on NCI/ADR and in the series filed under Bos taurus was inactive. For the same compound, the IC50 in series [2] came to 5 µM; with MCF7 [3], 17 µM; in series [4], 7 µM. Also, the Activity result in series [5] is “Not Active”.

Take `COc1ccccc1CCc1cn(Cc2ccccc2)c2nc(N)nc(C)c12`: the results for the “Ratio IC50” value in the series with MCF7 [1] and in the series on MCF7 [6] were 1.17 and 1.13, respectively. The outcome with NCI/ADR was Active. In addition, the results for the IC50 in series [2] and in series [4] were 2.7 µM and 2.6 µM, respectively. Moreover, the Activity result in series [5] is “Not Active”.

For `CC(=O)O[C@H]1C(=O)[C@@]2(C)[C@H]([C@H](OC(=O)c3ccccc3)[C@]3(O)C[C@H](OC(=O)[C@H](O)[C@@H](NC(=O)c4ccccc4)c4ccccc4)C(C)=C1C3(C)C)[C@]1(OC(C)=O)CO[C@@H]1C[C@@H]2O` [PACLITAXEL], the “Ratio IC50” value is listed as 1080 in the series on MCF7 [1] and 1.1 in the series on MCF7 [6]. The results for the concentration for half-maximal inhibition (IC50) in series [2] and in series [4] were 2.7 µM and 0.0028 µM, respectively. Moreover, the result in the series listed under Bos taurus was inactive.

As to `COc1ccc(CCc2cn(Cc3ccccc3)c3nc(N)nc(C)c23)c(OC)c1`, the “Ratio IC50” value is recorded as 0.35 with MCF7 [1] and 0.71 in the series with MCF7 [6]. Also, the result in the series with NCI/ADR was Active. Besides, the IC50 in series [2] stood at 6 µM; with MCF7 [3] it was 17 µM; in series [4], 12 µM. Also, in the series listed under Bos taurus, the outcome was inactive. Further, in series [5], the Activity result is listed as “Not Active”.

Consider `COc1cccc(OC)c1CCc1cn(Cc2ccccc2)c2nc(N)nc(C)c12`, for which the “Ratio IC50” value is 0.54 in the series on MCF7 [1] and 0.91 in the series on MCF7 [6]. In addition, the outcome in the series on NCI/ADR and in the series listed under Bos taurus was Active. Moreover, the IC50 in series [2] was 12 µM; in the series on MCF7 [3], 22 µM; in series [4], 20 µM. Further, the Activity entry in series [5] was “Not Active”.

For the compound `COc1cc(CCc2cn(Cc3ccccc3)c3nc(N)nc(C)c23)cc(OC)c1OC`, the “Ratio IC50” value in the series with MCF7 [1] and with MCF7 [6] was 0.83 each time. Besides, the result with NCI/ADR was inactive. Further, the IC50 in series [2] and in series [4] was 0.25 µM each time. Besides, the result in the series listed under Bos taurus was Active. Also, the Activity result in series [5] is “Not Active”.

For the compound `COc1ccc(CCc2cn(Cc3ccccc3)c3nc(N)nc(C)c23)c(OC)c1OC`, the “Ratio IC50” value in the series on MCF7 [1] turned out to be 0.61; in the series with MCF7 [6], 1.11. For the same compound, in the series with NCI/ADR, the result was inactive. The IC50 in series [2] worked out at 11 µM; in the series with MCF7 [3], 18 µM; in series [4] it was 20 µM. Also, the result in the series filed under Bos taurus was Active. Moreover, in series [5], the outcome was Active.

Regarding `COc1cc(CCc2cn(Cc3ccccc3)c3nc(N)nc(C)c23)cc(OC)c1`, the “Ratio IC50” value is listed as 0.48 with MCF7 [1] and 0.68 with MCF7 [6]. The result in the series with NCI/ADR and in the series listed under Bos taurus was inactive. The IC50 in series [2] came to 12 µM; with MCF7 [3], 25 µM; in series [4] it was 17 µM. Further, the outcome in series [5] was Active.

On to `CC[C@]1(O)C[C@@H]2CN(CCc3c([nH]c4ccccc34)[C@@](C(=O)OC)(c3cc4c(cc3OC)N(C)[C@H]3[C@@](O)(C(=O)OC)[C@H](OC(C)=O)[C@]5(CC)C=CCN6CC[C@]43[C@@H]65)C2)C1` [VINBLASTINE], for which the “Ratio IC50” value was over 134 in the series on MCF7 [1] and 1.1 in the series with MCF7 [6]. Besides, the IC50 was over 375 µM in series [2] and 0.003 µM in series [4]. Further, in the series filed under Bos taurus, the outcome was Active.

For the compound `CC[C@]1(O)C[C@H]2CN(CCc3c([nH]c4ccccc34)[C@@](C(=O)OC)(c3cc4c(cc3OC)N(C=O)[C@H]3[C@@](O)(C(=O)OC)[C@H](OC(C)=O)[C@]5(CC)C=CCN6CC[C@]43[C@@H]65)C2)C1` [VINCRISTINE], the “Ratio IC50” value in the series with MCF7 [1] is 167; in the series on MCF7 [6] it was 15.5. For the same compound, the IC50 is 100 µM in series [2] and 0.0093 µM in series [4]. Besides, the result in the series filed under Bos taurus was Active.

Source of the values: ChEMBL document CHEMBL1806466, “2-Amino-4-methyl-5-phenylethyl substituted-7-N-benzyl-pyrrolo[2,3-d]pyrimidines as novel antitumor antimitotic agents that also reverse tumor resistance” (Bioorg Med Chem, 2011).
